In PMC9444296 (Investigative Radiology, 2022):

Assays:
[1] = Metabolic pathway study in human liver microsomes; type: in vitro ADME; details: 1 μM, 2 hours
[2] = biological target: CYP2D6 (Homo sapiens, UniProt P10635); experiment: CYP2D6 inhibition in human liver microsomes; type: in vitro ADME; details: 0.01, 0.1, 1, 10, and 100 μM, pooled human liver microsomes 0.5 mg/mL
[3] = Plasma protein binding, human plasma; type: in vitro ADME; details: 37°C, 3 min, 10 kDa ultrafiltration, Gd by ICP-OES, n = 4
In short: (§1)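 Test compound at 50, 80 or 110 μM was incubated with human, dog or rat plasma (alongside HSA 40 mg/mL and PBS) at 37°C for 3 min. Mixtures were kept overnight and centrifuged to remove insolubles. Gd was measured by ICP-OES, and the binding ratio was taken as bound over total concentration.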

[4] = biological target: OATP1B3 (Homo sapiens, UniProt Q9NPD5); experiment: OATP1B3 inhibition, HEK293 cells; type: in vitro ADME; details: 1, 5, 10, 50, and 100 μM
Chain of OATP1B3 (Q9NPD5 whole entry): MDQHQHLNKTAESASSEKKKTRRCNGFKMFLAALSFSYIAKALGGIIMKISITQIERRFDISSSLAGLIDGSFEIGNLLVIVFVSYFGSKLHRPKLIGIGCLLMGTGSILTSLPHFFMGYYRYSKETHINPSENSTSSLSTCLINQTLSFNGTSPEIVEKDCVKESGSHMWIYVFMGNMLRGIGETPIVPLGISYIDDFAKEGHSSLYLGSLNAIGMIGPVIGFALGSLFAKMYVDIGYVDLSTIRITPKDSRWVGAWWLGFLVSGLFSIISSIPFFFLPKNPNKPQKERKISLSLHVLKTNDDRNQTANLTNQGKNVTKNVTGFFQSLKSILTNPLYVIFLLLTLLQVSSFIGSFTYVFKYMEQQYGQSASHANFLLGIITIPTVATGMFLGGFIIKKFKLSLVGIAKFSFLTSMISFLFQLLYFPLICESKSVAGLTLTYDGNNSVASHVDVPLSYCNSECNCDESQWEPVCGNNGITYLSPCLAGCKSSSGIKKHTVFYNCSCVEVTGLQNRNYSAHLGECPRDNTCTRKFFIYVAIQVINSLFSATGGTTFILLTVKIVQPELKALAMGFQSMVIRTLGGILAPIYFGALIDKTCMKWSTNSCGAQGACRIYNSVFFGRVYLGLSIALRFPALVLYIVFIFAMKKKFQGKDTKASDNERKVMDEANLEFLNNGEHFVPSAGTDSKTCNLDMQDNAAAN

[5] = Pharmacokinetics in beagle dogs; type: in vivo, dog; details: for AUC: AUC 0-6h; for AUC / AUCINF / C0 / Cl / MRT / T1/2 / Vz: Gd by ICP-MS, NCA, n = 3
[6] = biological target: CNR2 (Homo sapiens, UniProt P34972); experiment: SAFETYscan E/IC50 assay, CNR2; type: biochemical; details: concentration range 0.005 to 100 μM
Chain of CNR2 (P34972 whole entry, the tested form may be a part): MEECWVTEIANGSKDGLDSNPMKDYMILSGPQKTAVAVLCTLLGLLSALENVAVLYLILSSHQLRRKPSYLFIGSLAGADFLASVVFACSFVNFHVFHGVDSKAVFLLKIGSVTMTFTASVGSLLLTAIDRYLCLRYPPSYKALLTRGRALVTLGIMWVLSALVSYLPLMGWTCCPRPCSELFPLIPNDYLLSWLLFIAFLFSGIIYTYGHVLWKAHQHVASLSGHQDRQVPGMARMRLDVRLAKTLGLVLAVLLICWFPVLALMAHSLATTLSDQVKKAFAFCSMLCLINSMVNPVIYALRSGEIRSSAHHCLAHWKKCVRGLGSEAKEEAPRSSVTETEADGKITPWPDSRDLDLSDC
In short: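 Contract-laboratory in vitro panel of 78 targets, run in agonist and/or antagonist modes under provider SOPs over 0.005 to 100 μM. Panel formats included enzyme fragment complementation, FLIPR-based cellular assays, kinase binding and enzymatic assays.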

[7] = tested on: CYP1A2
[8] = Plasma stability, rat plasma; type: in vitro ADME; details: 0.5 mM, 37°C, HPLC; for average remaining percentage of intact MT218: n = 2
In short: (§2)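 Test compound at 0.5 mM was incubated in human, rat or dog plasma at 37°C for up to 48 h, with PBS as control. Samples were mixed with methanol, centrifuged, and the intact compound was quantified by analytical reversed-phase (C18) HPLC.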

[9] = Plasma protein binding, dog plasma; type: in vitro ADME; details: 37°C, 3 min, 10 kDa ultrafiltration, Gd by ICP-OES, n = 4
In short: as §1

[10] = biological target: CYP2C8 (Homo sapiens, UniProt P10632); experiment: CYP2C8 inhibition in human liver microsomes; type: in vitro ADME; details: highest test concentration (100 μM)
Chain of CYP2C8 (P10632 whole entry): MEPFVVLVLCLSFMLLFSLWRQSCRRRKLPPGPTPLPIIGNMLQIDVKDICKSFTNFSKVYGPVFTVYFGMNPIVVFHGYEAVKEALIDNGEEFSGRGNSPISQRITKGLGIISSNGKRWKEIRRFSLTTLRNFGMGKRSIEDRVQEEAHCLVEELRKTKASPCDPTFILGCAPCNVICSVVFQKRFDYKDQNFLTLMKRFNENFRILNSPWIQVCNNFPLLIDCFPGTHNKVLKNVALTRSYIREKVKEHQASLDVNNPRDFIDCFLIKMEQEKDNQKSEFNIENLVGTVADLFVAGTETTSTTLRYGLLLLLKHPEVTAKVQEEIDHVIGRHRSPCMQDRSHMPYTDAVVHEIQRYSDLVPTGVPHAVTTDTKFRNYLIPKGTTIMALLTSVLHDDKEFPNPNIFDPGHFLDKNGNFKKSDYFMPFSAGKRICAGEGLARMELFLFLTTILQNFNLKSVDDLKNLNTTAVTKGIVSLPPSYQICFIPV

[11] = biological target: CYP3A4 (Homo sapiens, UniProt P08684); details: 0.01, 0.1, 1, 10, and 100 μM, pooled human liver microsomes 0.5 mg/mL
Chain of CYP3A4 (P08684 whole entry): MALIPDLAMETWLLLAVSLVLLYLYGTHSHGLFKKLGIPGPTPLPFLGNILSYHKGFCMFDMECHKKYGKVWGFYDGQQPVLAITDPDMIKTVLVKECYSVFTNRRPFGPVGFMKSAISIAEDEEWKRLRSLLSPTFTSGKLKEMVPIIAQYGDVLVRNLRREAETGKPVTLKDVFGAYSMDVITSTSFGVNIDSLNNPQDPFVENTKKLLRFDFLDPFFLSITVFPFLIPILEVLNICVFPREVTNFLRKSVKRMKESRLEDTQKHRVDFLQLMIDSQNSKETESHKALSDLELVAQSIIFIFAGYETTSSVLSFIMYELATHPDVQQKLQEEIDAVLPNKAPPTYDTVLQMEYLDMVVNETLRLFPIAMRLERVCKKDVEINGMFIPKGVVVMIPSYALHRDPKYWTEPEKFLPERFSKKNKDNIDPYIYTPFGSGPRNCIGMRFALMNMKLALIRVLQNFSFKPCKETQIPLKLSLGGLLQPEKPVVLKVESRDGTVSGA

[12] = Excretion in SD rats; type: in vivo, rat
In short: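 Non-GLP study in SD rats given a single IV dose of 0.1 mmol/kg. One group (3/sex) gave urine and feces predose and at 0–4, 4–8, 8–24, 24–48, 48–72, 72–96, 96–120 and 120–144 h. A second group with conscious biliary cannulation gave bile 30 min predose and at 0–1, 1–2, 2–4, 4–6 and 6–8 h. Gd was measured by ICP-MS.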

[13] = Plasma stability, dog plasma; type: in vitro ADME; details: 0.5 mM, 37°C, HPLC; for average remaining percentage of intact MT218: n = 2
In short: as §2

[14] = beagle dog ♀, 0.04 mmol/kg single IV
[15] = beagle dog ♀, 0.1 mmol/kg single IV
[16] = beagle dog ♀, 0.2 mmol/kg single IV
[17] = beagle dog ♂, 0.04 mmol/kg single IV
[18] = beagle dog ♂, 0.1 mmol/kg single IV
[19] = beagle dog ♂, 0.2 mmol/kg single IV

Chain of CYP2D6 (P10635 whole entry): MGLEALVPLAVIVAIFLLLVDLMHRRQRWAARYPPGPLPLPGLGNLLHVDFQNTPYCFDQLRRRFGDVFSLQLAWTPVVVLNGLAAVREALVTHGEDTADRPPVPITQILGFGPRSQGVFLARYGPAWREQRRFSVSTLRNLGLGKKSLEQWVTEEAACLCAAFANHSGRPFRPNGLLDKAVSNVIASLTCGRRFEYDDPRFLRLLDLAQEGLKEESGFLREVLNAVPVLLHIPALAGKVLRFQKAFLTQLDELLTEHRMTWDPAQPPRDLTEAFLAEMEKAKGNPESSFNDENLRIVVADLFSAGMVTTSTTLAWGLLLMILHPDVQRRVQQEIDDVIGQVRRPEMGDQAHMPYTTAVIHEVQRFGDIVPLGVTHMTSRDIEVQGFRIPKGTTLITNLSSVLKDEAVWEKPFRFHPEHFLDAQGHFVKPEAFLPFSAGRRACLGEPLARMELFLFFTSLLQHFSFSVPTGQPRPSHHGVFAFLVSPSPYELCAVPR

In the case of ZD2-N3-Gd(HP-DO3A) [MT218], the MT218 remaining ([1]; CYP1A2 group) is reported as 105%, the MT218 remaining ([1]; CYP2B6 group) is reported as 117% and the MT218 remaining ([1]; CYP2C8 group) is reported as 101%. The MT218 remaining ([1]; CYP2C9 group) was 98.8%, the MT218 remaining ([1]; CYP2C19 group) was 105% and the MT218 remaining ([1]; CYP2D6 group) was 109%. The MT218 remaining ([1]; CYP3A4 group) was 99.1%, the “inhibition of CYP2D6 activity” value [2] was “did not inhibit” and the “binding ratio to plasma proteins” value ([3]; 50 μM) was 47.31%. The “binding ratio to plasma proteins” value ([3]; 80 μM) was 45.15%, the “binding ratio to plasma proteins” value ([3]; 110 μM) was 40.50% and the “inhibition of OATP1B3 transporter activity” value [4] was “no inhibition potential”. It also gave an AUC [5, 14] of 38160 ng·h/mL, an AUC [5, 15] of 93960 ng·h/mL and an AUC [5, 16] of 138990 ng·h/mL. For the same substance, the AUC [5, 17] was 34800 ng·h/mL, the AUC [5, 18] was 89520 ng·h/mL and the AUC [5, 19] was 156540 ng·h/mL. The “AUC Ratio” value ([5]; AUC(dose)/AUC(low dose), beagle dog ♀, 0.04 mmol/kg) was 1, the “AUC Ratio” value ([5]; AUC(dose)/AUC(low dose), beagle dog ♂, 0.04 mmol/kg) was 1 and the “AUC Ratio” value ([5]; AUC(high dose)/AUC(low dose), beagle dog ♀, 0.2 mmol/kg) was 3.64. The “AUC Ratio” value ([5]; AUC(high dose)/AUC(low dose), beagle dog ♂, 0.2 mmol/kg) was 4.50, the “AUC Ratio” value ([5]; AUC(middle dose)/AUC(low dose), beagle dog ♀, 0.1 mmol/kg) was 2.46 and the “AUC Ratio” value ([5]; AUC(middle dose)/AUC(low dose), beagle dog ♂, 0.1 mmol/kg) was 2.57. The AUCINF [5, 14] was 38470 ng·h/mL, the C0 [5, 14] was 59.33 µg/mL and the Cl [5, 14] was 2.734 mL/min/kg. It also gave an MRT [5, 14] of 58.2 min, a T1/2 [5, 14] of 44.4 min and a Vz [5, 14] of 0.17599 L/kg. It also gave an AUCINF [5, 15] of 94170 ng·h/mL, a C0 [5, 15] of 146.59 µg/mL and a Cl [5, 15] of 2.794 mL/min/kg. The MRT [5, 15] was 57.6 min, the T1/2 [5, 15] was 40.2 min and the Vz [5, 15] was 0.16108 L/kg. It also gave an AUCINF [5, 16] of 139150 ng·h/mL, a C0 [5, 16] of 268.10 µg/mL and a Cl [5, 16] of 3.7757 mL/min/kg. For the same substance, the MRT [5, 16] was 47.4 min, the T1/2 [5, 16] was 37.8 min and the Vz [5, 16] was 0.20593 L/kg. The AUCINF [5, 17] was 34940 ng·h/mL, the C0 [5, 17] was 50.97 µg/mL and the Cl [5, 17] was 3.0033 mL/min/kg. For the same substance, the MRT [5, 17] was 60.6 min, the T1/2 [5, 17] was 45.6 min and the Vz [5, 17] was 0.19708 L/kg. It also gave an AUCINF [5, 18] of 89780 ng·h/mL, a C0 [5, 18] of 149.33 µg/mL and a Cl [5, 18] of 2.9287 mL/min/kg. For the same substance, the MRT [5, 18] was 57 min, the T1/2 [5, 18] was 42 min and the Vz [5, 18] was 0.17773 L/kg. For the same substance, the AUCINF [5, 19] was 156900 ng·h/mL, the C0 [5, 19] was 286.90 µg/mL and the Cl [5, 19] was 3.367 mL/min/kg. The MRT [5, 19] was 52.8 min, the T1/2 [5, 19] was 41.4 min and the Vz [5, 19] was 0.20164 L/kg. The “mean plasma elimination half-life (t1/2)” value ([5]; dogs, 0.1 mmol/kg IV) was 41.4 min, the inhibition rate [6] was 12.4% and the “mRNA expression level of CYP1A2 vs vehicle controls” value ([7]; 100 μM, human hepatocytes, 1 of the 3 lots of cells) was 2.10 fold. The “induction on enzyme activity of CYP1A2” value ([7]; human primary hepatocytes, 1, 10, and 100 μM) was “no induction”, the “average remaining percentage of intact MT218” value (“average remaining percentage” for short) ([8]; 1 h) was 74.87% and the “average remaining percentage” value ([8]; 3 h) was 20.54%. The “average remaining percentage” value ([8]; 6 h) was 4.61%, the “average remaining percentage” value ([8]; 28 h) was 0% and the “average remaining percentage” value ([8]; 48 h) was 0%. For the same substance, the “enzymatic degradation half-life (t1/2)” value [8] was 97.8 min, the “binding ratio to plasma proteins” value ([9]; 50 μM) was 29.10% and the “binding ratio to plasma proteins” value ([9]; 80 μM) was 26.91%. The “binding ratio to plasma proteins” value ([9]; 110 μM) was 48.44%, the “relative CYP2C8 activity, of the negative controls” value [10] was 52.5% and the “inhibition of CYP3A4 activity” value [11] was “did not inhibit”. The “total excretion of injected Gd in bile, feces, and urine” value ([12]; SD rats, 0.1 mmol/kg single IV, within 6 days, ICP-MS) was 100.01% ± 10.85% of the injected dose, the “injected dose excreted in urine” value ([12]; rats, single dose, within the first 8 hours postinjection) was “Greater than 80%” and the “average remaining percentage” value ([13]; 1 h) was 89.19%. For the same substance, the “average remaining percentage” value ([13]; 3 h) was 71.45%, the “average remaining percentage” value ([13]; 6 h) was 47.81% and the “average remaining percentage” value ([13]; 28 h) was 11.23%. For the same substance, the “average remaining percentage” value ([13]; 48 h) was 5.38% and the “enzymatic degradation half-life (t1/2)” value [13] was 351 min.
